# Active and inactive are the calls of the source. The calls are words filed in the database; no cut-off is given here.
# What was measured:
# Acetylcholinesterase [1] = molecular target: Acetylcholinesterase (Homo sapiens, UniProt P22303); test: Inhibition of recombinant human AChE expressed in HEK293F cells using acetylthiocholine iodide as substrate measured over 60 secs by Ellman's method; design: species or system HEK293
# [2] = (§1) Inhibition of recombinant full length Aedes aegypti AChE1 expressed in baculovirus-infected Sf9 insect cells using acetylthiocholine iodide as substrate measured over 60 secs by Ellman's method
# Procedure, shortened: (§2)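 Secreted, non-purified recombinant enzyme in growth medium, tested as enzyme source. Ellman assay at 30 °C in 0.1 M phosphate buffer pH 7.4 with 0.2 mM DTNB and 1 mM acetylthiocholine iodide; A412 followed over 60 s. Compound (100 mM DMSO stock) tested at eight concentrations, maximum 1 mM. Activity set relative to eight uninhibited controls per plate; IC50 from three-parameter variable-slope fit; 2-3 independent replicates.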
# [3] = system: Acetylcholinesterase (Anopheles gambiae), Q869C3 [G122S]; test: Inhibition of recombinant full length Anopheles gambiae AChE1 G122S mutant expressed in baculovirus-infected Sf9 insect cells up to 1 mM using acetylthiocholine iodide as substrate measured over 60 secs by Ellman's method; procedure, shortened: as §2
# Acetylcholinesterase [4] = molecular target: T1, Acetylcholinesterase (Anopheles gambiae, UniProt Q869C3); test: (§3) Inhibition of recombinant full length Anopheles gambiae AChE1 expressed in baculovirus-infected Sf9 insect cells using acetylthiocholine iodide as substrate measured over 60 secs by Ellman's method
# Acetylcholinesterase [5] = molecular target: Acetylcholinesterase (Anopheles gambiae, UniProt Q869C3, G122S); test: Inhibition of recombinant full length Anopheles gambiae AChE1 G122S mutant expressed in baculovirus-infected Sf9 insect cells using acetylthiocholine iodide as substrate measured over 60 secs by Ellman's method
# [6] = Selectivity ratio of IC50 for recombinant human AChE expressed in HEK293F cells to IC50 for recombinant full length Anopheles gambiae AChE1 expressed in baculovirus-infected Sf9 insect cells
# Procedure, shortened: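 Ratio of the hAChE IC50 divided by the higher of the AgAChE1 or AaAChE1 IC50. Each IC50 came from an Ellman assay (1 mM acetylthiocholine, 0.2 mM DTNB, pH 7.4, 30 °C) with eight concentrations up to 1 mM, using 2-3 replicates.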
# Anopheles gambiae [7] = test: Insecticidal activity against 3rd instar larvae of Anopheles gambiae Kisumu assessed as mortality at 500 uM administered via de-chlorinated tap water after 48 hrs; format: functional
# Anopheles gambiae [8] = test: Insecticidal activity against 3rd instar larvae of Anopheles gambiae Kisumu assessed as mortality at 500 uM administered via de-chlorinated tap water after 24 hrs; format: functional
# Procedure, shortened: (§4)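 Kenyan strains were reared at 27-28 °C, about 80% humidity, 12/12 h light. Per compound and concentration, 25 third-instar larvae were placed in 100 ml de-chlorinated water containing the compound and kept under insectary conditions. The negative control was plain water; the positive control was propoxur at 25 µM. Mortality was scored at 24 h; 75 treated and 50 control larvae in total.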
# Anopheles gambiae [9] = test: Insecticidal activity against five days old adult Anopheles gambiae Kisumu assessed as mortality at 100 mM applied topically on upper part of pronotum after 48 hrs (reference value: 15 to 24%); format: functional; conditions: topical
# Aedes aegypti [10] = test: Insecticidal activity against five days old adult Aedes aegypti Mombasa assessed as mortality at 2 mM applied topically on upper part of pronotum after 24 hrs (reference value: 2 to 10%); format: functional; conditions: topical
# Aedes aegypti [11] = test: Insecticidal activity against five days old adult Aedes aegypti Mombasa assessed as mortality at 0.2 nmol applied topically on upper part of pronotum after 24 hrs; format: functional
# Aedes aegypti [12] = test: Inhibition of recombinant full length Aedes aegypti AChE1 expressed in baculovirus-infected Sf9 insect cells at 1 mM using acetylthiocholine iodide as substrate measured over 60 secs by Ellman's method; procedure, shortened: as §2
# Acetylcholinesterase [13] = molecular target: T1, Acetylcholinesterase; test: Inhibition of AChE1 in Anopheles gambiae body extract using acetylthiocholine iodide as substrate measured over 60 secs by Ellman's method
# Aedes aegypti [14] = test: Insecticidal activity against 3rd instar larvae of Aedes aegypti Mombasa assessed as mortality at 50 uM administered via de-chlorinated tap water after 24 hrs; format: functional; procedure, shortened: as §4
# Aedes aegypti [15] = test: Insecticidal activity against five days old adult Aedes aegypti Mombasa assessed as mortality at 10 mM applied topically on upper part of pronotum after 24 hrs (reference value: 3 to 15%); format: functional; conditions: topical
# Acetylcholinesterase [16] = molecular target: T1, Acetylcholinesterase; test: Inhibition of AChE1 in Anopheles gambiae head extract using acetylthiocholine iodide as substrate measured over 60 secs by Ellman's method
# Anopheles gambiae [17] = test: Insecticidal activity against five days old adult Anopheles gambiae Kisumu assessed as mortality at 10 mM applied topically on upper part of pronotum after 48 hrs (reference value: 14 to 22%); format: functional; conditions: topical
# Anopheles gambiae [18] = test: Insecticidal activity against five days old adult Anopheles gambiae Kisumu assessed as mortality at 2 mM applied topically on upper part of pronotum after 24 hrs (reference value: 3 to 17%); format: functional; conditions: topical
# Aedes aegypti [19] = test: Insecticidal activity against five days old adult Aedes aegypti Mombasa assessed as mortality at 100 mM applied topically on upper part of pronotum after 48 hrs (reference value: 7 to 8%); format: functional; conditions: topical
# Anopheles gambiae [20] = test: Insecticidal activity against five days old adult Anopheles gambiae Kisumu assessed as mortality at 10 mM applied topically on upper part of pronotum after 24 hrs (reference value: 8 to 16%); format: functional; conditions: topical
# Aedes aegypti [21] = test: Insecticidal activity against five days old adult Aedes aegypti Mombasa assessed as mortality at 100 mM applied topically on upper part of pronotum after 24 hrs (reference value: 3%); format: functional; conditions: topical
# Aedes aegypti [22] = test: Insecticidal activity against five days old adult Aedes aegypti Mombasa assessed as mortality at 1 nmol applied topically on upper part of pronotum after 24 hrs; format: functional
# Aedes aegypti [23] = test: Insecticidal activity against 3rd instar larvae of Aedes aegypti Mombasa assessed as mortality at 500 uM administered via de-chlorinated tap water after 24 hrs; format: functional; procedure, shortened: as §4
# Anopheles gambiae [24] = test: Insecticidal activity against five days old adult Anopheles gambiae Kisumu assessed as mortality at 0.2 nmol applied topically on upper part of pronotum after 24 hrs; format: functional
# Anopheles gambiae [25] = test: Insecticidal activity against five days old adult Anopheles gambiae Kisumu assessed as mortality at 100 mM applied topically on upper part of pronotum after 24 hrs (reference value: 9 to 10%); format: functional; conditions: topical
# Anopheles gambiae [26] = test: Insecticidal activity against 3rd instar larvae of Anopheles gambiae Kisumu assessed as mortality at 50 uM administered via de-chlorinated tap water after 48 hrs; format: functional
# Anopheles gambiae [27] = test: Insecticidal activity against 3rd instar larvae of Anopheles gambiae Kisumu assessed as mortality at 50 uM administered via de-chlorinated tap water after 24 hrs; format: functional; procedure, shortened: as §4
# Aedes aegypti [28] = test: Insecticidal activity against 3rd instar larvae of Aedes aegypti Mombasa assessed as mortality at 500 uM administered via de-chlorinated tap water after 48 hrs (reference value: 0 to 2%); format: functional
# Aedes aegypti [29] = test: Insecticidal activity against five days old adult Aedes aegypti Mombasa assessed as mortality at 2 mM applied topically on upper part of pronotum after 48 hrs (reference value: 3 to 12%); format: functional; conditions: topical
# Aedes aegypti [30] = test: as §1; procedure, shortened: as §2
# Anopheles gambiae [31] = test: Insecticidal activity against five days old adult Anopheles gambiae Kisumu assessed as mortality at 2 mM applied topically on upper part of pronotum after 48 hrs (reference value: 13 to 38%); format: functional; conditions: topical
# Anopheles gambiae [32] = test: Insecticidal activity against five days old adult Anopheles gambiae Kisumu assessed as mortality at 1 nmol applied topically on upper part of pronotum after 24 hrs; format: functional
# Aedes aegypti [33] = test: Insecticidal activity against five days old adult Aedes aegypti Mombasa assessed as mortality at 10 mM applied topically on upper part of pronotum after 48 hrs (reference value: 3 to 15%); format: functional; conditions: topical
# Aedes aegypti [34] = test: Insecticidal activity against five days old adult Aedes aegypti Mombasa assessed as mortality at 10 nmol applied topically on upper part of pronotum after 24 hrs; format: functional
# [35] = molecular target: Acetylcholinesterase (Anopheles gambiae) (UniProt Q869C3); test: Inhibition of recombinant full length Anopheles gambiae AChE1 expressed in baculovirus-infected Sf9 insect cells at 1 mM using acetylthiocholine iodide as substrate measured over 60 secs by Ellman's method; procedure, shortened: as §2
# Aedes aegypti [36] = test: Insecticidal activity against 3rd instar larvae of Aedes aegypti Mombasa assessed as mortality at 50 uM administered via de-chlorinated tap water after 48 hrs (reference value: 0 to 4%); format: functional
# Anopheles gambiae [37] = test: Insecticidal activity against five days old adult Anopheles gambiae Kisumu assessed as mortality at 10 nmol applied topically on upper part of pronotum after 24 hrs; format: functional
# [38] = molecular target: Acetylcholinesterase (Anopheles gambiae) (UniProt Q869C3); test: as §3
smiles,measurement,setting,value
COc1ccccc1N=C(S)NCCN1CCOCC1,IC50,Acetylcholinesterase [1],> 200 µM
same,IC50,[2],> 200 µM
same,inhibition,[3],inactive
same,IC50,Acetylcholinesterase [4],> 200 µM
S=C(NCCN1CCOCC1)Nc1cccc(Cl)c1,IC50,Acetylcholinesterase [1],> 200 µM
same,IC50,Acetylcholinesterase [5],> 200 µM
same,Ratio IC50,[6],> 3
same,IC50,[2],53 µM
same,IC50,Acetylcholinesterase [4],68 µM
NS(=O)(=O)c1ccc(NC(=S)NCCN2CCOCC2)cc1,IC50,Acetylcholinesterase [1],> 200 µM
same,IC50,[2],> 200 µM
same,inhibition,[3],inactive
same,IC50,Acetylcholinesterase [4],> 200 µM
COc1ccccc1NC(=S)NCCN(C)C,mortality at 500 µM,Anopheles gambiae [7],3%
same,mortality at 500 µM,Anopheles gambiae [8],3%
same,mortality at 100000 µM,Anopheles gambiae [9],73%
same,IC50,Acetylcholinesterase [1],120 µM
same,mortality at 2000 µM,Aedes aegypti [10],8%
same,mortality,Aedes aegypti [11],8%
same,inhibition,Aedes aegypti [12],50%
same,IC50,Acetylcholinesterase [13],7.6 µM
same,mortality at 50 µM,Aedes aegypti [14],7%
same,mortality at 10000 µM,Aedes aegypti [15],10%
same,IC50,Acetylcholinesterase [16],7.1 µM
same,mortality at 10000 µM,Anopheles gambiae [17],20%
same,mortality at 2000 µM,Anopheles gambiae [18],16%
same,mortality at 100000 µM,Aedes aegypti [19],18%
same,IC50,Acetylcholinesterase [5],50 µM
same,mortality at 10000 µM,Anopheles gambiae [20],9%
same,mortality at 100000 µM,Aedes aegypti [21],10%
same,mortality,Aedes aegypti [22],10%
same,mortality at 500 µM,Aedes aegypti [23],5%
same,mortality,Anopheles gambiae [24],16%
same,mortality at 100000 µM,Anopheles gambiae [25],61%
same,mortality at 50 µM,Anopheles gambiae [26],7%
same,mortality at 50 µM,Anopheles gambiae [27],5%
same,mortality at 500 µM,Aedes aegypti [28],7%
same,Ratio IC50,[6],17
same,mortality at 2000 µM,Aedes aegypti [29],13%
same,inhibition,Aedes aegypti [30],Dose-dependent effect
same,IC50,[2],6 µM
same,mortality at 2000 µM,Anopheles gambiae [31],23%
same,mortality,Anopheles gambiae [32],0%
same,mortality at 10000 µM,Aedes aegypti [33],15%
same,mortality,Aedes aegypti [34],10%
same,inhibition,[35],50%
same,mortality at 50 µM,Aedes aegypti [36],7%
same,mortality,Anopheles gambiae [37],57%
same,inhibition,[38],Dose-dependent effect
same,IC50,Acetylcholinesterase [4],7.1 µM
CN(C)CCNC(=S)Nc1ccccc1Cl,IC50,Acetylcholinesterase [1],> 200 µM
same,IC50,Acetylcholinesterase [5],> 200 µM
same,IC50,[2],14 µM
same,IC50,Acetylcholinesterase [4],17 µM

# Source: ChEMBL document CHEMBL4033657, “N-Aryl-N'-ethyleneaminothioureas effectively inhibit acetylcholinesterase 1 from disease-transmitting mosquitoes” (Eur J Med Chem, 2017)
